Experimental data reported in ChEMBL document CHEMBL1667862, “Chisopanins A-K, 11 new protolimonoids from Chisocheton paniculatus and their anti-inflammatory activities” (Bioorg Med Chem, 2011).

What was measured:
RAW264.7 [1] = assay: Antiinflammatory activity in mouse RAW264.7 cells assessed as inhibition of LPS-induced TNFalpha production treated 2 hrs before LPS challenge measured after 24 hrs by ELISA; assay type: functional, cell-based; settings: in the assay text read “measured after 18 hrs” for “measured after 24 hrs”
Outline: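 RAW 264.7 cells (RPMI 1640, 10% heat-inactivated FBS, 37 °C, 5% CO2) seeded in 24-well plates, grown 24 h, then exposed to compounds (100, 50, 25, 12.5, 6.25 µM) and LPS as for the nitrite assay. TNF-α in medium measured by mouse ELISA kit. Data as mean ± SD.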

RAW264.7 [2] = assay: Antiinflammatory activity in mouse RAW264.7 cells assessed as inhibition of LPS-induced nitric oxide production treated 2 hrs before LPS challenge measured after 18 hrs by griess reaction; assay type: functional, cell-based
Outline: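 RAW 264.7 cells seeded at 1 × 10^5 per well in 24-well plates in RPMI 1640 with 10% heat-inactivated FBS, grown 24 h. Pretreated 2 h with compounds (40, 20, 10, 5, 2.5 µM; DMSO ≤0.1% final), then stimulated with LPS 2 µg/mL for 18 h. Nitrite measured. Mean ± SD.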

Structure (SMILES)	IC50 (RAW264.7 [1]) [µM]	IC50 (RAW264.7 [2]) [µM]
CC(=O)O[C@@H]1CC[C@]2(C)[C@H]3CC[C@]4(C)C(=CC[C@H]4C4=CC(C(O)C(C)(C)O)OC4=O)[C@]3(C)[C@H](O)C[C@H]2C1(C)C (stereo partly specified) [CHISOPANIN K]	47.4	33.4
CO[C@@H]1O[C@@H]([C@H](O)C(C)(C)O)C[C@H]1[C@H]1CC[C@]2(C)C3=CC[C@H]4C(C)(C)C(=O)CC[C@]4(C)[C@H]3CC[C@@]12C	54.6	29.4
CC(=O)O[C@@H]1CC[C@]2(C)[C@H]3CC[C@]4(C)C(=CC[C@@H]4[C@H]4CO[C@H](C(C)(C)O)[C@H](O)C4)[C@]3(C)[C@H](O)C[C@H]2C1(C)C	73.5	> 50
C[C@@H]1C[C@H]2[C@@H]3CCC4=CC(=O)C=C[C@]4(C)[C@@]3(F)[C@@H](O)C[C@]2(C)[C@@]1(O)C(=O)CO [DEXAMETHASONE]	–	0.86
CC(=O)O[C@@H]1CC[C@]2(C)[C@H]3CC[C@]4(C)C(=CC[C@@H]4[C@H]4CO[C@](O)(C(C)(C)O)[C@H](O)C4)[C@]3(C)[C@H](OC(C)=O)C[C@H]2C1(C)C [CHISOPANIN A]	26.9	5.4
C=C(C)[C@@H](O)[C@H]1C[C@@H]([C@H]2CC=C3[C@]4(C)[C@H](O)C[C@H]5C(C)(C)[C@H](OC(C)=O)CC[C@]5(C)[C@H]4CC[C@]32C)[C@H](OCC)O1 [CHISOPANIN D]	> 100	> 50
C=C(C)[C@@H](O)[C@H]1C[C@@H]([C@H]2CC=C3[C@]4(C)[C@H](O)C[C@H]5C(C)(C)[C@H](OC(C)=O)CC[C@]5(C)[C@H]4CC[C@]32C)[C@H](OC)O1 [CHISOPANIN C]	> 100	40
CC(=O)O[C@@H]1CC[C@]2(C)[C@H]3CC[C@]4(C)C(=CC[C@@H]4[C@H]4COC(C)(C)[C@@H](O)[C@H](O)C4)[C@]3(C)[C@H](OC(C)=O)C[C@H]2C1(C)C [CHISIAMOL C]	> 100	8.7
CC(=O)O[C@@H]1CC[C@]2(C)[C@H]3CC[C@]4(C)C(=CC[C@@H]4[C@H]4COC(C)(C)[C@@H](O)[C@H](O)C4)[C@]3(C)[C@H](O)C[C@H]2C1(C)C [CHISIAMOL B]	> 100	16.5
O=c1c(-c2ccc(O)cc2)coc2cc(O)cc(O)c12 [GENISTEIN]	19.1	–
CC(=O)O[C@@H]1CC[C@]2(C)[C@H]3CC[C@]4(C)C(=CC[C@@H]4[C@H]4CO[C@](O)(C(C)(C)O)[C@H](O)C4)[C@]3(C)[C@H](O)C[C@H]2C1(C)C [CHISOPANIN B]	30.7	7.9

The remaining lines, values ahead:

IC50 (RAW264.7 [1]) [µM]	IC50 (RAW264.7 [2]) [µM]	Structure (SMILES)
> 100	6.2	CO[C@@H]1O[C@@H]([C@H](O)C(C)(C)OC)C[C@H]1[C@H]1CC=C2[C@]3(C)[C@H](O)C[C@H]4C(C)(C)[C@H](OC(C)=O)CC[C@]4(C)[C@H]3CC[C@]21C [CHISOPANIN E]
> 100	6.5	CO[C@@H]1O[C@@H]([C@H](O)C(C)(C)O)C[C@H]1[C@H]1CC=C2[C@]3(C)[C@H](O)C[C@H]4C(C)(C)[C@H](OC(C)=O)CC[C@]4(C)[C@H]3CC[C@]21C [CHISIAMOL D]
> 100	8.9	CO[C@H]1O[C@@H]([C@H](O)C(C)(C)O)C[C@H]1[C@H]1CC=C2[C@]3(C)[C@H](O)C[C@H]4C(C)(C)[C@H](OC(C)=O)CC[C@]4(C)[C@H]3CC[C@]21C [CHISIAMOL E]
> 100	12.3	CCOC(C)(C)[C@@H](O)[C@H]1C[C@@H]([C@H]2CC=C3[C@]4(C)[C@H](O)C[C@H]5C(C)(C)[C@H](OC(C)=O)CC[C@]5(C)[C@H]4CC[C@]32C)[C@@H](OC)O1 [CHISOPANIN J]
> 100	6.9	CO[C@H]1O[C@@H]([C@H](O)C(C)(C)OC)C[C@H]1[C@H]1CC=C2[C@]3(C)[C@H](O)C[C@H]4C(C)(C)[C@H](OC(C)=O)CC[C@]4(C)[C@H]3CC[C@]21C [CHISOPANIN F]
> 100	5.3	CCOC(C)(C)[C@@H](O)[C@H]1C[C@@H]([C@H]2CC=C3[C@]4(C)[C@H](O)C[C@H]5C(C)(C)[C@H](OC(C)=O)CC[C@]5(C)[C@H]4CC[C@]32C)[C@H](OC)O1 [CHISOPANIN I]
> 100	> 50	CCO[C@H]1O[C@@H]([C@H](O)C(C)(C)O)C[C@H]1[C@H]1CC=C2[C@]3(C)[C@H](O)C[C@H]4C(C)(C)[C@H](OC(C)=O)CC[C@]4(C)[C@H]3CC[C@]21C [CHISOPANIN H]
> 100	5.4	CCO[C@@H]1O[C@@H]([C@H](O)C(C)(C)O)C[C@H]1[C@H]1CC=C2[C@]3(C)[C@H](O)C[C@H]4C(C)(C)[C@H](OC(C)=O)CC[C@]4(C)[C@H]3CC[C@]21C [CHISOPANIN G]
